The target in experiment [1] is E174A mutant of cSH3 domain (cSH3_E174A) of Grb2 (Homo sapiens, UniProt P62993, E174A). Briefly: ITC binding of G1 and G2 peptides to cSH3_E174A. A digest of the protocol: (§1)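 Human Grb2 cSH3 domain (wildtype or point mutant) expressed in E. coli Rosetta2(DE3), purified by Ni-NTA and size-exclusion chromatography. 12-mer human Gab1 peptides, concentration measured gravimetrically. ITC at 25 °C in 50 mM Tris pH 8.0, 200 mM NaCl, 1 mM EDTA, 5 mM β-mercaptoethanol: 25 injections of 2–8 mM peptide into 50–200 µM cSH3. Kd from one-site non-linear least-squares fit; 3–4 independent runs, SD.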
Sequence of E174A mutant of cSH3 domain (cSH3_E174A) of Grb2 (P62993 156-215 E174A limits assumed): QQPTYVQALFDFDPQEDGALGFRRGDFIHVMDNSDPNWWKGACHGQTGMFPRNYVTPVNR

Experiment [2] addresses D187A mutant of cSH3 domain (cSH3_D187A) of Grb2 (Homo sapiens, UniProt P62993, D187A). The experiment can be described thus: ITC binding of G1 and G2 peptides to cSH3_D187A. The conditions noted are these: SD. A digest of the protocol:
as §1

In experiment [3] the target is D190A mutant of cSH3 domain (cSH3_D190A) of Grb2 (Homo sapiens, UniProt P62993, D190A). The experiment can be described thus: ITC binding of G1 and G2 peptides to cSH3_D190A. The conditions noted are these: SD. A digest of the protocol: as §1
Sequence of D190A mutant of cSH3 domain (cSH3_D190A) of Grb2 (P62993 156-215 D190A limits assumed): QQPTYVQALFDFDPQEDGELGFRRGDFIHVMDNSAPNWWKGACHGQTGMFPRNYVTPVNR
Experiment [4] has as its target cSH3 domain of Grb2 (Homo sapiens, UniProt P62993). The experiment can be described thus: ITC binding of Gab1-derived peptides to wildtype cSH3 domain of Grb2. The conditions noted are these: binding affinity (Kd), 50 mM Tris, pH 8.0, 25 °C (Figure 3a).
The target in experiment [5] is E171A mutant of cSH3 domain (cSH3_E171A) of Grb2 (Homo sapiens, UniProt P62993, E171A). The experiment can be described thus: ITC binding of G1 and G2 peptides to cSH3_E171A. The conditions noted are these: SD. A digest of the protocol: as §1
Sequence of E171A mutant of cSH3 domain (cSH3_E171A) of Grb2 (P62993 156-215 E171A limits assumed): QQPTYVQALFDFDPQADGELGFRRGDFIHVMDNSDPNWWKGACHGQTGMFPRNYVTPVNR

Ends that are not written are not given here.

The values that follow come from PMC3116947 (Journal of Molecular Recognition, 2010).

Sequence of D187A mutant of cSH3 domain (cSH3_D187A) of Grb2 (P62993 156-215 D187A limits assumed): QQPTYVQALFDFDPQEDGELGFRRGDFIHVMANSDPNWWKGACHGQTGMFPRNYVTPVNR
Sequence of cSH3 domain of Grb2 (P62993 156-215 limits assumed): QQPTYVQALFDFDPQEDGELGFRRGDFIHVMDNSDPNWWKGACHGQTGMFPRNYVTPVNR

As for DIPPPRPPKPHP [Peptide G1], the Kd – broadly, the constant that tells how readily two partners part at equilibrium – in experiment [1] was above 1000 µM; in experiment [2] it was 171 ± 8 µM; in experiment [3], 177 ± 17 µM; in experiment [4] (in the absence of NaCl), around 50 µM; in experiment [4] (in the presence of 500 mM NaCl), around 200 µM; in experiment [5], 444 ± 55 µM.

PPPVDRNLKPDR [Peptide G2]: the Kd in experiment [1] is above 1000 µM; in experiment [2], 182 ± 3 µM; in experiment [3], 77 ± 6 µM; in experiment [5] it was 158 ± 1 µM.
